High-throughput results: PubChem, The Scripps Research Institute Molecular Screening Center
M5 antag: human M5 muscarinic receptor antagonists, primary screen, CHO cells, Fluo-8 calcium fluorescence | Muscarinic acetylcholine receptor M5 (Homo sapiens), P08912 | CHO-hM5 cells, ACh EC80 | inhibition, % at 3 µM | hit rate 0.59% among 360,000;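 active means inhibition above a per-plate cutoff, the mean of that plate's test compounds plus 3 SD, cut at about 27% in these data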
Target sequence (P08912 whole entry, looked up): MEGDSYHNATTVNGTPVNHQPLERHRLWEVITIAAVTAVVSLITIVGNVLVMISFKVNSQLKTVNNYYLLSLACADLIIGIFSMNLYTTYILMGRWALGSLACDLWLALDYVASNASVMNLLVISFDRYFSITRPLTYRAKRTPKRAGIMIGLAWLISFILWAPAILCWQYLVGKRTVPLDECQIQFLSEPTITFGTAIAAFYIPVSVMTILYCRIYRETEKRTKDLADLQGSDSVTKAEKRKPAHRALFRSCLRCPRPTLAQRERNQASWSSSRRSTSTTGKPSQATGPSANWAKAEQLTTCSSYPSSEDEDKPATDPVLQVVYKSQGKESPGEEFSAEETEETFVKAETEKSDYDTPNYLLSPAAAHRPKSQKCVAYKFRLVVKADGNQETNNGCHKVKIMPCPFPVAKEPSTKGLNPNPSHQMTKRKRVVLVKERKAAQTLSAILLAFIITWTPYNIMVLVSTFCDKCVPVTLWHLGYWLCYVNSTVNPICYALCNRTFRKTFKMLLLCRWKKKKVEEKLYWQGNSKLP
M4 ag: human M4 muscarinic receptor agonists, primary screen, CHO-K1 cells, Fluo-8 calcium fluorescence | activation, % at 3 µM | hit rate 0.14% among 360,000 | CHO-K1 hM4/Gqi5; vehicle 0%, full acetylcholine response 100%;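 active means activation above the run mean over all test wells plus 3 SD, cut at about 32% in these data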;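 further: peak over basal fluorescence ratio per well then scaled between controls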
CHRM4 PAM: human M4 muscarinic receptor positive allosteric modulators, primary screen, CHO-K1 cells, Fluo-8 calcium fluorescence; Muscarinic acetylcholine receptor M4 (Homo sapiens), P08173; CHO-K1 hM4/Gqi5, ACh EC20; 0% = ACh EC20, 100% = maximal ACh; activation, % at 3 µM; hit rate 0.4% among 360,000;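 active means activation above its plate's cutoff, the mean activation of sample wells plus 3 SD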
CHRM4 antagonist: human M4 muscarinic receptor antagonists, primary screen, CHO cells, Fluo-8 calcium fluorescence; CHO-hM4 cells, ACh EC80; inhibition, % at 3 µM; hit rate 0.73% among 360,000; AID 624125, 2012;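 active means inhibition above its plate's cutoff, the mean inhibition of sample wells plus 3 SD, cut at about 27% in these data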
M5 PAM: human M5 muscarinic receptor positive allosteric modulators, primary screen, CHO-K1 cells, Fluo-8 calcium fluorescence | Muscarinic acetylcholine receptor M5 (Homo sapiens), P08912 | CHO-K1 hM5, ACh EC20 PAM; 0% = ACh EC20, 100% = ACh EC100 | activation, % at 3 µM | hit rate 0.3% among 360,000;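 active means activation above the run cutoff, the mean activation of all test compounds plus 3 SD, cut at about 18% in these data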
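Test system: CHO-K1 hM5 cells / Doses: single-point, 3 µM nominal / Times: Post-acetylcholine fluorescence recording 140 s / Technique: Fluo-8 calcium fluorescence / Measure: Max/basal fluorescence ratio as % of EC20–EC100 ACh window / Benchmarks: low control EC20 acetylcholine (0%), high control EC100 acetylcholine (100%) / Replicates: one well per compound, no replicates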
M5 ag: human M5 muscarinic receptor agonists, primary screen, CHO-K1 cells, Fluo-8 calcium fluorescence; Muscarinic acetylcholine receptor M5 (Homo sapiens), P08912; CHO-K1 hM5 cells; 0% DMSO wells, 100% maximal acetylcholine response; activation, % at 3 µM; hit rate 0.19% among 360,000;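 active means activation above the run's mean over test compounds plus 3 SD, cut at about 23% in these data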;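 further: signal is peak over basal fluorescence ratio across the kinetic read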
Large screens that a line does not name were inactive. Sampled rows, rich in hits. Any-hit rate of the full collection: about 1.8%.

Cc1ccc(N(Cc2ccccc2)C(=O)CSC(C)C(=O)Nc2cc(C)on2)cc1 (stereo not drawn)	none
COC(=O)C1=C(C)NC2=C(C(=O)C(C(=O)OC)C(c3ccc(OC)cc3)C2)C1c1ccccn1 (stereo not drawn)	M5 PAM 37.4
N#CNC(=Nc1cccc(C(F)(F)F)c1)SCc1ccc(C(=O)O)cc1	CHRM4 antagonist 38.4
Cc1cc(NC(=O)Nc2ccccc2F)ccc1Br	M5 antag 36.8
O=C(NCc1ccccc1)c1ccc(CN2CCC(Cc3ccccc3)CC2)cc1	none
COc1ccc(C(C(=O)NCc2ccccc2)n2c(-c3ccccn3)nc3ccccc32)cc1 (stereo not drawn)	none
COc1ccc(Cl)cc1NC(=O)Cn1c(C)csc1=O	none
CCN(CC)CCC(C)OC(c1ccccc1)c1ccccc1 (stereo not drawn)	M5 antag 38
CC(CCC(C)C(C)(C)C)[C@@H]1CC[C@H]2C3C[C@H](OS(O)(=S)=S)[C@H]4C[C@H](OS(O)(=S)=S)[C@@H](OS(O)(=S)=S)C[C@]4(C)[C@H]3CC[C@]12C (stereo partly drawn) (tested in a mixture with another compound)	M4 ag 81, CHRM4 antagonist 51
Cc1ccc(S(=O)(=O)Nc2ccc(NC(=O)c3cccnc3)cc2)cc1	none
COc1cccc(NC(=O)Nc2ccc(Br)cn2)c1	none
COc1ccc(OC)c(S(=O)(=O)n2nnc3ccccc32)c1	none
O=C1NC[C@H](c2ccccc2)OC(=O)[C@@H](Cc2ccc(F)cc2)C/C=C\C[C@H]1CC(=O)N(CCO)Cc1ccccc1	M4 ag 36.0, CHRM4 antagonist 33.5
CC(C)Cn1c(N)c(C(=O)CCl)c(=O)n(C)c1=O	none
CC1CC(C)C(=O)C(C(CC2CC(=O)NC(=O)C2)OC(=O)CC(=O)c2ccccc2)C1 (stereo not drawn)	none
O=C(COC(=O)C1CCC1)NCc1ccccc1	CHRM4 PAM 24
CCCCCOc1ccc(Br)cc1/C(C)=N/NC1=NCCN1	none
N=c1nc2n(cc1F)C1OC(CO)C(O)C1O2 (stereo not drawn)	none
Cc1scc2c1N(C(=O)CN1CCN(C)CC1)c1ccccc1NC2=O	M5 antag 99, CHRM4 antagonist 98
Cc1ccc(N(CC(=O)NCCc2ccccc2)C(=O)c2csnn2)cc1	none
COc1ccccc1NC(=O)C1=C(C)NC(=O)NC1c1ccc(C)cc1 (stereo not drawn)	CHRM4 antagonist 32.1
CC1(c2ccc(OC(F)F)cc2)NC(=O)N(/N=C/c2c(O)ccc3ccccc23)C1=O (stereo not drawn)	CHRM4 PAM 20.3
CCN(CCCNC(=O)C1CCN(S(=O)(=O)c2cnc[nH]2)CC1)c1cccc(C)c1	M5 PAM 41.9
COCc1c(C(=O)OCC(=O)N2c3ccccc3NC(=O)C2(C)C)oc2ccccc12	CHRM4 antagonist 27
O=C(CN1CCCC1)N1c2ccccc2Sc2ccc(Cl)cc21	M5 antag 96, CHRM4 antagonist 94
Cc1ccc(S(=O)(=O)NC(=O)Nc2ccc(C)cc2C)cc1	none
CCOC(=O)C1CCCN(C(=S)Nc2ccc(Nc3ccccc3)cc2)C1 (stereo not drawn)	M5 ag 32.0
CC(C)C[C@H](CO)N(Cc1ccccc1)S(=O)(=O)N(Cc1ccccc1)[C@@H](CO)CC(C)C	CHRM4 antagonist 34
CCCCN(C)C(=O)c1ccc(CS(=O)(=O)c2ccccc2C)o1	CHRM4 PAM 18
COCCCNc1cc(C)nc2ccccc12	none
CCOC(=O)CSc1nc(C)c2ccccc2n1	none
O=C(CCNC(=O)c1ccco1)Nc1ccccc1	CHRM4 PAM 15.7
Cn1c(-c2ccc3c(c2)OCO3)cnc1NCc1ccccc1Cl	CHRM4 antagonist 50.4
COC(=O)[C@H](Cc1ccccc1)NC(=O)NCCc1ccc(S(N)(=O)=O)cc1	none
CCc1ccc(Nc2n[n+](-c3ccccc3)c(-c3ccc(N(CC)CC)cc3)s2)cc1	M5 antag 35.6, M4 ag 42.0, CHRM4 antagonist 29.5
CCCCOc1ccc(S(=O)(=O)NC(=O)C2(C)CCN2C(=O)c2c(C)noc2C)cc1 (stereo not drawn)	CHRM4 PAM 19
